Experiments:
Plasmodium falciparum [1] = test: Inhibition of Plasmodium falciparum protein farnesyltransferase at 50 nM by scintillation proximity assay
Plasmodium falciparum [2] = test: Inhibition of Plasmodium falciparum protein farnesyltransferase at 5 nM by scintillation proximity assay
Plasmodium falciparum [3] = test: Inhibition of Plasmodium falciparum protein farnesyltransferase at 0.5 nM by scintillation proximity assay
Plasmodium falciparum [4] = test: Antimalarial activity against Plasmodium falciparum 3D7; format: functional; conditions: read-out: ED50 (the source's name)
Outline: (§1)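 Asynchronous culture in type A+ erythrocytes at 0.5% parasitemia and 0.5% hematocrit, grown in RPMI-1640 with 20% heat-inactivated human A+ plasma. Compound was serially diluted from a top final 5 µM, with DMSO vehicle as 100% growth. Plates ran 48 h at 37 °C under 5% CO2/5% O2/90% N2, then [3H]-hypoxanthine (0.3 µCi) for 24 h. Filter-harvested counts were corrected for the uninfected-RBC background. ED50 by linear regression; duplicates averaged.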

Plasmodium falciparum [5] = test: Antimalarial activity against Plasmodium falciparum K1; format: functional; conditions: read-out: ED50 (the source's name); outline: as §1

inhibition (Plasmodium falciparum [1]) | inhibition (Plasmodium falciparum [2]) | inhibition (Plasmodium falciparum [3]) | EC50 (Plasmodium falciparum [4]; Plasmodium falciparum, 3D7) | EC50 (Plasmodium falciparum [5]; Plasmodium falciparum, K1) | EC50 (Plasmodium falciparum [4]) | EC50 (Plasmodium falciparum [5]) | SMILES
96% | 77% | 28% | 100 nM | 100 nM |  |  | COC(=O)NCCCN(C1Cc2cc(C#N)ccc2N(Cc2cncn2C)C1)S(=O)(=O)c1ccccn1 (stereo not given)
82% | 37% |  | 1600 nM | 2200 nM |  |  | Cn1cncc1CN1CC(N(CC(N)=O)S(=O)(=O)c2ccccn2)Cc2cc(C#N)ccc21 (stereo not given)
94% | 62% |  | 450 nM | 2800 nM |  |  | Cc1oncc1CN(C1Cc2cc(C#N)ccc2N(Cc2cncn2C)C1)S(=O)(=O)c1ccccn1 (stereo not given)
11% | 6% | 6% | > 5000 nM | 3000 nM |  |  | Cn1cnc(CN2CC(N(CC(=O)NC(C)(C)C)S(=O)(=O)c3ccccn3)Cc3cc(-c4ccccc4)ccc32)c1 (stereo not given)
84% | 39% |  | 750 nM | 690 nM |  |  | Cn1cncc1CN1CC(N(Cc2ccc(C(F)(F)F)o2)S(=O)(=O)c2ccccn2)Cc2cc(C#N)ccc21 (stereo not given)
55% | 22% | 1% | 1100 nM | 1800 nM |  |  | CCCS(=O)(=O)N(CC1CCN(C(=O)OC)CC1)C1Cc2cc(C#N)ccc2N(Cc2cncn2C)C1 (stereo not given)
97% | 96% | 82% | 9 nM | 10 nM |  |  | Cn1cnc(S(=O)(=O)N(CCc2ccccc2)C2Cc3cc(C#N)ccc3N(Cc3cncn3C)C2)c1 (stereo not given)
100% | 96% | 39% | 60 nM | 75 nM |  |  | COC(=O)N1CCC(CN(C2Cc3cc(C#N)ccc3N(Cc3cncn3C)C2)S(=O)(=O)c2cn(C)c(C)n2)CC1 (stereo not given)
68% | 21% | 2% | > 5000 nM | > 5000 nM |  |  | COC(=O)N1CCC(CN(C2Cc3cc(C#N)ccc3N(Cc3cncn3C)C2)S(=O)(=O)c2ccc3oc(=O)ccc3c2)CC1 (stereo not given)
0% | 3% | 2% | > 5000 nM | > 5000 nM |  |  | Cc1nc(C)c(S(=O)(=O)N(CC(=O)NC(C)(C)C)C2Cc3cc(C#N)ccc3N(Cc3cncn3C)C2)s1 (stereo not given)
95% | 66% | 18% | 440 nM | 240 nM |  |  | Cn1cncc1CN1CC(N(CCC2(C)OCC(C)(C)CO2)S(=O)(=O)c2ccccn2)Cc2cc(C#N)ccc21 (stereo not given)
97% | 69% |  | 143 nM | 617 nM |  |  | Cn1cncc1CN1CC(N(Cc2cccc(-n3cccc3)c2)S(=O)(=O)c2ccccn2)Cc2cc(C#N)ccc21 (stereo not given)
 |  |  |  |  | 18 nM | 18 nM | Cn1cnc(S(=O)(=O)N(Cc2ccccc2F)C2Cc3cc(C#N)ccc3N(Cc3cncn3C)C2)c1 (stereo in doubt; 110)
100% | 86% | 26% | 21 nM | 8.5 nM |  |  | Cn1cnc(S(=O)(=O)N(CCc2cccs2)C2Cc3cc(C#N)ccc3N(Cc3cncn3C)C2)c1 (stereo not given)
91% | 38% | 0% | 650 nM | 3000 nM |  |  | Cn1cncc1CN1CC(N(Cc2ccccc2C(F)(F)F)S(=O)(=O)c2ccccn2)Cc2cc(C#N)ccc21 (stereo not given)
99% | 86% | 25% | 62 nM | 140 nM |  |  | COC(=O)N1CCC(CN(C2Cc3cc(C#N)ccc3N(Cc3cncn3C)C2)S(=O)(=O)c2cc(C)cs2)CC1 (stereo not given)
96% | 17% | 89% | 75 nM | 55 nM |  |  | CC(C)S(=O)(=O)N1CCC(CN(C2Cc3cc(C#N)ccc3N(Cc3cncn3C)C2)S(=O)(=O)c2ccccn2)CC1 (stereo not given)
25% | 0% | 4% | > 5000 nM | > 5000 nM |  |  | Cn1cnc(S(=O)(=O)N(CC(=O)NC(C)(C)C)C2Cc3cc(C(=O)NC(C)(C)C)ccc3N(Cc3cncn3C)C2)c1 (stereo not given)
100% | 99% | 82% | 6 nM | 10 nM |  |  | Cn1cnc(S(=O)(=O)N(Cc2ccc(S(C)(=O)=O)cc2)C2Cc3cc(C#N)ccc3N(Cc3cncn3C)C2)c1 (stereo not given)
99% | 91% | 29% | 400 nM | 700 nM |  |  | Cn1cnc(CN2CC(N(CCS(C)(=O)=O)S(=O)(=O)c3cn(C)cn3)Cc3cc(-c4ccccc4)ccc32)c1 (stereo not given)
100% | 96% | 61% | 19 nM | 17 nM |  |  | COC(=O)NCCCN(C1Cc2cc(C#N)ccc2N(Cc2cncn2C)C1)S(=O)(=O)c1cn(C)cn1 (stereo not given)
98% | 87% | 31% | 150 nM | 73 nM |  |  | Cn1cnc(S(=O)(=O)N(CCCCCC(N)=O)C2Cc3cc(C#N)ccc3N(Cc3cncn3C)C2)c1 (stereo not given)

inhibition (Plasmodium falciparum [1]) | inhibition (Plasmodium falciparum [2]) | inhibition (Plasmodium falciparum [3]) | EC50 (Plasmodium falciparum [4]; Plasmodium falciparum, 3D7) | EC50 (Plasmodium falciparum [5]; Plasmodium falciparum, K1) | EC50 (Plasmodium falciparum [4]) | EC50 (Plasmodium falciparum [5]) | SMILES
89% | 49% | 5% | > 5000 nM | 675 nM |  |  | COC(=O)N1CCC(CN(C2Cc3cc(C#N)ccc3N(Cc3cncn3C)C2)S(=O)(=O)c2ccc(C(=O)O)o2)CC1 (stereo not given)
89% | 69% | 26% | 250 nM | 600 nM |  |  | CCN(CCCCN(C1Cc2cc(C#N)ccc2N(Cc2cncn2C)C1)S(=O)(=O)c1ccccn1)C(=O)OC (stereo not given)
90% | 59% | 15% | 230 nM | 400 nM |  |  | COC(=O)N(C)CCCCN(C1Cc2cc(C#N)ccc2N(Cc2cncn2C)C1)S(=O)(=O)c1ccccn1 (stereo not given)
93% | 86% | 39% | 90 nM | 150 nM |  |  | COC(=O)N1CCC(CN(C2Cc3cc(C#N)ccc3N(Cc3cncn3C)C2)S(=O)(=O)c2cccc(F)c2)CC1 (stereo not given)
90% | 51% | 0% | 350 nM | 200 nM |  |  | Cc1cc(=O)n(CCCCN(C2Cc3cc(C#N)ccc3N(Cc3cncn3C)C2)S(=O)(=O)c2ccccn2)c(=O)n1C (stereo not given)
72% | 15% | 0% | > 5000 nM | > 5000 nM |  |  | Cn1cnc(S(=O)(=O)N(CCN)C2Cc3cc(C#N)ccc3N(Cc3cncn3C)C2)c1 (stereo not given)
90% | 52% |  | 850 nM | 850 nM |  |  | Cn1cncc1CN1CC(N(Cc2cccc(-n3cccn3)c2)S(=O)(=O)c2ccccn2)Cc2cc(C#N)ccc21 (stereo not given)
97% | 66% |  | 140 nM | 600 nM |  |  | Cc1nn(-c2ccccc2)nc1CN(C1Cc2cc(C#N)ccc2N(Cc2cncn2C)C1)S(=O)(=O)c1ccccn1 (stereo not given)
93% | 54% |  | 330 nM | 340 nM |  |  | Cn1cnc(S(=O)(=O)N(Cc2ccc(-n3cncn3)cc2)C2Cc3cc(C#N)ccc3N(Cc3cncn3C)C2)c1 (stereo not given)
98% | 97% |  | 14 nM | 18 nM |  |  | Cn1cnc(S(=O)(=O)N(CCN2C(=O)c3ccccc3C2=O)C2Cc3cc(C#N)ccc3N(Cc3cncn3C)C2)c1 (stereo not given)
92% | 63% |  | 820 nM | 3600 nM |  |  | Cn1cncc1CN1CC(N(CCCCN2C(=O)c3ccccc3C2=O)S(=O)(=O)c2ccccn2)Cc2cc(C#N)ccc21 (stereo not given)
 | 45% | 22% | 150 nM | 140 nM |  |  | Cn1cnc(S(=O)(=O)N(CC(=O)OC(C)(C)C)C2Cc3cc(C#N)ccc3N(Cc3cncn3Cc3ccccc3)C2)c1 (stereo not given)
95% | 89% |  | 105 nM | 490 nM |  |  | Cn1cncc1CN1CC(N(Cc2cccnc2)S(=O)(=O)c2ccccn2)Cc2cc(C#N)ccc21 (stereo not given)
59% | 1% | 0% | 4600 nM |  |  |  | Cn1cnc(S(=O)(=O)N(CC(=O)NC(C)(C)C)C2Cc3cc(C(=O)NCc4ccccc4)ccc3N(Cc3cncn3C)C2)c1 (stereo not given)
99% | 93% | 48% | 100 nM |  |  |  | COC(=O)N1CCC(CN(C2Cc3cc(C#N)ccc3N(Cc3cncn3C)C2)S(=O)(=O)c2cccnc2)CC1 (stereo not given)
100% | 100% | 77% | 40 nM |  |  |  | CCS(=O)(=O)c1ccc(CN(C2Cc3cc(C#N)ccc3N(Cc3cncn3C)C2)S(=O)(=O)c2cn(C)cn2)cc1 (stereo not given)
66% | 15% |  | 520 nM | 750 nM |  |  | Cn1cncc1CN1CC(N(Cc2ccc(Br)cc2)S(=O)(=O)c2ccccn2)Cc2cc(C#N)ccc21 (stereo not given)
22% | 15% | 0% | 2700 nM |  |  |  | Cn1cnc(CN2CC(N(CC3CCN(C(=O)OC(C)(C)C)CC3)S(=O)(=O)c3ccccn3)Cc3cc(-c4ccccc4)ccc32)c1 (stereo not given)
53% | 11% |  | 450 nM | 590 nM |  |  | Cn1cncc1CN1CC(N(Cc2cccc(-n3cncn3)c2)S(=O)(=O)c2ccccn2)Cc2cc(C#N)ccc21 (stereo not given)
 |  |  |  |  | 580 nM | 500 nM | Cn1cnc(S(=O)(=O)N(Cc2ccccc2F)C2Cc3cc(C#N)ccc3N(Cc3cncn3C)C2)c1 (stereo in doubt; 212)
96% | 67% | 8% | 600 nM |  |  |  | Cn1cncc1CN1CC(N(Cc2ccc(S(C)(=O)=O)cc2)S(=O)(=O)c2cccc(F)c2)Cc2cc(C#N)ccc21 (stereo not given)
96% | 67% | 15% | 38 nM |  |  |  | COC(=O)N1CCC(CN(C2Cc3cc(C#N)ccc3N(Cc3cncn3C)C2)S(=O)(=O)c2nccn2C)CC1 (stereo not given)
